Data published in ChEMBL document CHEMBL4808182, “Discovery of the Soluble Guanylate Cyclase Activator Runcaciguat (BAY 1101042)” (J Med Chem, 2021).

Experiments:
[1] = Activation of recombinant rat sGC expressed in CHO cells by luminescence assay; format: cell-based; details: CHO
Outline: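 Stable CHO reporter cell line overexpressing rat sGC; cGMP formation read as luminescence. EC50 from concentration–response. MEC taken as lowest concentration giving at least threefold increase in basal luminescence.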

[2] = Volume of distribution at steady state in iv dosed Wistar rat measured up to 24 hrs by LC-MS analysis; format: ADME, organism-based; details: in vivo, read-out: Vdss
Outline: (§1)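 Three animals per species and strain received an intravenous dose. Steady-state volume of distribution (L/kg) was derived from the blood concentration–time profile, alongside blood clearance and terminal half-life.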

[3] = Plasma clearance in iv dosed Beagle dog measured up to 24 hrs by LC-MS analysis; format: ADME, organism-based, Canis lupus familiaris
[4] = Oral bioavailability in cynomolgus monkey measured up to 24 hrs by LC-MS analysis; format: ADME, organism-based, Macaca fascicularis; details: in vivo
[5] = Half life in iv dosed cynomolgus monkey measured up to 24 hrs by LC-MS analysis; format: ADME, organism-based, Macaca fascicularis; details: in vivo
[6] = target: T1, Guanylate cyclase soluble subunit alpha-1 (Rattus norvegicus) (UniProt P19686); test: Activation of recombinant rat sGC alpha1 subunit expressed in CHO cells assessed as induction of [32P-cGMP] formation using alpha-[32P-GTP] as substrate measured after 6 mins by luminescence assay; format: cell-based; details: filed as activator
T1 sequence (whole entry): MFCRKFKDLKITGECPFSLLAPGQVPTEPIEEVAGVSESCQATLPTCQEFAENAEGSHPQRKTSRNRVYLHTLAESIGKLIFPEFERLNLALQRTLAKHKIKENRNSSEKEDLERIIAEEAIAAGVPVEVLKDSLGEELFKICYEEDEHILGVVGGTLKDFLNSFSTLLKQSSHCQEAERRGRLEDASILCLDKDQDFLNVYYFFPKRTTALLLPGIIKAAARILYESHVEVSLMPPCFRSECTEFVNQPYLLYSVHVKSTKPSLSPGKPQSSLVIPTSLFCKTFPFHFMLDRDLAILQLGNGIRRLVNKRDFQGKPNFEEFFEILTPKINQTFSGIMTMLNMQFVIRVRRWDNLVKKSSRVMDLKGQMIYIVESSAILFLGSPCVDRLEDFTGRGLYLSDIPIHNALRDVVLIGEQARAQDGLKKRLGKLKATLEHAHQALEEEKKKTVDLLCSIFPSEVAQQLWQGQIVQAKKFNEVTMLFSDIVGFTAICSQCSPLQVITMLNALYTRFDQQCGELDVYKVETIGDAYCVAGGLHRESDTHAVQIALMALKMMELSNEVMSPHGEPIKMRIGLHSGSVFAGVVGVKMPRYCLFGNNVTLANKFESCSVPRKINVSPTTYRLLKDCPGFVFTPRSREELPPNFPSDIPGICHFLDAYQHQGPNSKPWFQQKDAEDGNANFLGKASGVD

[7] = Volume of distribution at steady state in iv dosed Beagle dog measured up to 24 hrs by LC-MS analysis; format: ADME, organism-based, Canis lupus familiaris; details: in vivo, read-out: Vdss; outline: as §1
[8] = Half life in iv dosed Beagle dog measured up to 24 hrs by LC-MS analysis; format: ADME, organism-based, Canis lupus familiaris; details: in vivo
[9] = Oral bioavailability in Wistar rat measured up to 24 hrs by LC-MS analysis; format: ADME, organism-based; details: in vivo
[10] = Oral bioavailability in Beagle dog measured up to 24 hrs by LC-MS analysis; format: ADME, organism-based, Canis lupus familiaris; details: in vivo
Cytochrome P450 1A2 [11] = target: T2, Cytochrome P450 1A2 (Homo sapiens, UniProt P05177); test: Induction of CYP1A2 in human hepatocytes at > 123 ng/ml using phenacetin as substrate incubated for 60 mins by LC-MS/MS analysis; format: ADME, cell-based, Hepatocyte; details: 1 h
T2 sequence (P05177 whole entry): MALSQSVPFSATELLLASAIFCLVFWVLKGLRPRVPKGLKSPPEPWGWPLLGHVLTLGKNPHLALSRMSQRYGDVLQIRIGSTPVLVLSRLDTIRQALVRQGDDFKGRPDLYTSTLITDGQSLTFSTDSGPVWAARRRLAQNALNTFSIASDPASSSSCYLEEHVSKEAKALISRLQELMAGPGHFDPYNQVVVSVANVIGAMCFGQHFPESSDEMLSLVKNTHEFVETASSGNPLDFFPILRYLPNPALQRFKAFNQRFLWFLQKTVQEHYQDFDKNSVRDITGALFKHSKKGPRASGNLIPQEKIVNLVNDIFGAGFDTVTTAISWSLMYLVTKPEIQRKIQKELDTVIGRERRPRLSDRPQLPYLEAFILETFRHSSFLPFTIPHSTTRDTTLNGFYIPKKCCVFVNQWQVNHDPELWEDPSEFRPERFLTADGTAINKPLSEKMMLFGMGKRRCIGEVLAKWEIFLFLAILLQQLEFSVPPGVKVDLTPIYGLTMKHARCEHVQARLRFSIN

[12] = Clearance in Wistar rat at 0.3 mg/kg, iv measured up to 24 hrs by LC-MS analysis; format: ADME, organism-based; details: in vivo
Outline: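 Rats dosed iv at 0.3 mg/kg; blood clearance determined.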

[13] = Plasma clearance in iv dosed cynomolgus monkey measured up to 24 hrs by LC-MS analysis; format: ADME, organism-based, Macaca fascicularis
[14] = Induction of CYP3A4 in human hepatocytes using phenacetin as substrate incubated for 60 mins by LC-MS/MS analysis; details: 1 h
[15] = Half life in iv dosed Wistar rat measured up to 24 hrs by LC-MS analysis; format: ADME, organism-based; details: in vivo
[16] = Volume of distribution at steady state in iv dosed cynomolgus monkey measured up to 24 hrs by LC-MS analysis; format: ADME, organism-based, Macaca fascicularis; details: in vivo, read-out: Vdss; outline: as §1
[17] = target: T1, Guanylate cyclase soluble subunit alpha-1 (Rattus norvegicus); test: Activation of recombinant rat sGC alpha1 subunit expressed in CHO cells assessed as induction of [32P-cGMP] formation by measuring efficacy using alpha-[32P-GTP] as substrate measured after 6 mins by luminescence assay relative to control; format: cell-based; details: filed as activator
Cytochrome P450 3A4 = Cytochrome P450 3A4 (Homo sapiens, UniProt P08684); test: Induction of CYP3A4 in human hepatocytes at > 10000 ng/ml using phenacetin as substrate incubated for 60 mins by LC-MS/MS analysis; format: ADME, cell-based, Hepatocyte; details: 1 h
Cytochrome P450 1A2 [18] = target: T2, Cytochrome P450 1A2; test: Induction of CYP1A2 in human hepatocytes at > 10000 ng/ml using phenacetin as substrate incubated for 60 mins by LC-MS/MS analysis; format: ADME, cell-based, Hepatocyte; details: 1 h

Chain of Cytochrome P450 3A4 (P08684 whole entry): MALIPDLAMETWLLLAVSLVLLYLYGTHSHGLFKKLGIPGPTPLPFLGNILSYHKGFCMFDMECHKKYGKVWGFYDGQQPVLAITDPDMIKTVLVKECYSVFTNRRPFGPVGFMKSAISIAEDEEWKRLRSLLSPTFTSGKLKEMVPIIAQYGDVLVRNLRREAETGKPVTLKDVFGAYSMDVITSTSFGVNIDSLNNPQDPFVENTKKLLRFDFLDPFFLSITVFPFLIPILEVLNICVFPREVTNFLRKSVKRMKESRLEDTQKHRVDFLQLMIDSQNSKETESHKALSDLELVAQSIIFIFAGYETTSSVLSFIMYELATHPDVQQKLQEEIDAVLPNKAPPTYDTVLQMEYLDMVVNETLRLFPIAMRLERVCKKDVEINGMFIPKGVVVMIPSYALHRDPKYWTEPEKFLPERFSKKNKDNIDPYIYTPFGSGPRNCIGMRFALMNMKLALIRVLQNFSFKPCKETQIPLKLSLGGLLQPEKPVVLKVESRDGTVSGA

Row | EC50 [1] | Vd [2] | clearance [3] | bioavailability [4] | half-life [5] | MEC [6] | Vd [7] | half-life [8] | bioavailability [9] | bioavailability [10] | Activity (Cytochrome P450 1A2 [11]) | clearance [12] | clearance [13] | Activity [14] | half-life [15] | Vd [16] | Efficacy [17] | Activity (Cytochrome P450 3A4) | Activity (Cytochrome P450 1A2 [18]) | SMILES
1 | 0.043 µM | 2 L/kg | 6.33 mL/min/kg | 100% | 8.3 h | 10 nM | 2.1 L/kg | 9.3 h | 100% | 78% | Not Active | 2.83 mL/min/kg | 0.833 mL/min/kg | 266 nM | 13 h | 0.55 L/kg | 63% |  |  | C[C@H]([C@H](C(=O)Nc1cc(C[C@H](C)C(=O)O)ccc1Cl)c1ccc(Cl)cc1)C(F)(F)F
2 |  |  | 2.67 mL/min/kg |  |  | 10 nM |  |  |  |  |  | 64.2 mL/min/kg | 14.3 mL/min/kg |  |  |  |  | Not Active | Not Active | O=C(O)CCc1cccc(NC(=O)[C@H](c2ccc(CN3N=C(c4ccccc4)OCC3=O)cc2)C2CCCC2)c1
3 | 0.027 µM |  |  |  |  | 3 nM |  |  |  |  |  |  |  |  |  |  | 110% | Not Active | Not Active | Cc1c(CCC(=O)O)cccc1NC(=O)[C@H](c1ccc(CN2N=C(c3ccccc3)OCC2=O)cc1)C1CCCC1
